Data from PMC7004075 (Clinical Pharmacology in Drug Development, 2019).

Columns and labels:
[1] = system: endogenous glucose production, nonhepatic glucose uptake; conditions: peripheral administration at 1.8 pmol/kg/min, preclinical; cited from earlier work
[2] = system: plasma glucose in patients with T2DM; test: Plasma glucose pharmacodynamics, Cohort 1; type: in vivo, human
[3] = Plasma insulin tregopil pharmacokinetics, Cohort 2; type: in vivo, human; conditions: for plasma insulin tregopil Cmax, mean ± SD / plasma insulin tregopil AUC0-180min, mean ± SD: 30 mg oral
patients with T2DM = test: Safety and tolerability; type: in vivo, human; conditions: for overall safety and tolerability: patients with T2DM, different dosing conditions
[4] = system: plasma glucose in patients with T2DM; test: Plasma glucose pharmacodynamics, Cohort 2; type: in vivo, human
Method in brief: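 Dosing was before each of 2 ADA meals set 4, 5 or 6 h apart and eaten within 30 min. Blood was taken predose and 10–180 min postdose. Baseline-adjusted glucose AUC0‑180min and Cmin were analysed by a mixed-effects model (sequence, period, treatment; patient-within-sequence random).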

[5] = Cohort 2, 5-hour between-meal interval, afternoon dose
[6] = Cohort 2, 5-hour between-meal interval, morning dose

human insulin: human insulin infused into portal vein or peripherally in preclinical studies
increase in plasma insulin levels in the peripheral artery [1]: 2 fold

insulin tregopil: PEGylated recombinant human insulin with a single methoxy-triethylene-glycol-propionyl unit on the Lys-β29-amino group; oral tablets
2-hour postprandial glucose (PPG), higher than the premeal levels ([2]; Cohort 1, 10 minute premeal group (placebo 55%)): 36%
2-hour postprandial glucose (PPG), higher than the premeal levels ([2]; Cohort 1, 20 minute premeal group (placebo 55%)): 55%
2-hour postprandial glucose (PPG), higher than the premeal levels ([2]; Cohort 1, 30 minute premeal group (placebo 55%)): 77%
duration of glucose-lowering action ([2]; oral, patients with T2DM): approximately 2 hours
intersubject variability of plasma insulin tregopil AUC0-180mins ([3]; Cohort 2): 144.0%
intersubject variability of plasma insulin tregopil Cmax ([3]; Cohort 2): 124.7%
intrasubject variability of plasma insulin tregopil Cmax ([3]; Cohort 2): 64.7%
plasma insulin tregopil Cmax, mean ± SD ([3]; Cohort 2, 4-hour between-meal interval, afternoon dose): 6760 ± 7680 µg/mL
plasma insulin tregopil Cmax, mean ± SD ([3]; Cohort 2, 4-hour between-meal interval, morning dose): 11330 ± 9870 µg/mL
plasma insulin tregopil AUC0-180min, mean ± SD [3, 5]: 209.27 ± 186.61 mg·min/mL
plasma insulin tregopil Cmax, mean ± SD [3, 5]: 7139 ± 5691 µg/mL
plasma insulin tregopil AUC0-180min, mean ± SD [3, 6]: 320.60 ± 196.340 mg·min/mL
plasma insulin tregopil Cmax, mean ± SD [3, 6]: 10140 ± 5310 µg/mL
plasma insulin tregopil Cmax, mean ± SD ([3]; Cohort 2, 6-hour between-meal interval, morning dose (first value)): 11320 ± 8730 µg/mL
events of hypoglycemia (patients with T2DM; Cohort 1): 4 events
events of hypoglycemia (patients with T2DM; Cohort 1, 30 minute premeal dosing time group): 3 events
events of hypoglycemia (patients with T2DM; Cohort 2, all in the afternoon): 5 events
events of hypoglycemia (patients with T2DM; all cohorts): 43 events
hypoglycemic events mild in severity (patients with T2DM; all cohorts): 83.7%
patient discontinuations from the study due to AEs (patients with T2DM; all cohorts): no patient discontinuations
duration of hypoglycemic symptoms (patients with T2DM; generally): approximately 30 minutes
overall safety and tolerability (patients with T2DM): safe and well tolerated
overall safety and tolerability (patients with T2DM; listed as Insulin tregopil): well tolerated
intrasubject variability for the baseline-adjusted PD response Cmin ([4]; Cohort 2, insulin tregopil groups (placebo 9.16%)): 11.61%
intrasubject variability for the baseline-adjusted PD response AUC0-180mins ([4]; Cohort 2, insulin tregopil groups (placebo 9.17%)): 8.41%
